Source: ChEMBL document CHEMBL4390675, “Dopamine D4 Receptor-Selective Compounds Reveal Structure-Activity Relationships that Engender Agonist Efficacy” (J Med Chem, 2019)
Calls of active or inactive are those of the source. The rule behind the calls is not given here.

Molecular target: T1, D(2) dopamine receptor (Homo sapiens, UniProt P14416)
Experiment: Agonist activity at human D2L receptor expressed in CHOK1 cells assessed as induction of beta-arrestin recruitment measured after 90 mins by luminescence assay relative to control
Assay type: cell-based
Settings: not given
Method in brief: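 PathHunter enzyme-complementation assay in CHO-K1 cells stably expressing human D2R long isoform, seeded 2625 cells/well and incubated overnight. Compounds diluted in PBS with 0.2 μM sodium metabisulfite, tested at multiple concentrations, 90 min at 37 °C. Detection reagent then 45–60 min at room temperature, luminescence read. Normalized to maximal dopamine response. Nonlinear regression of triplicate runs, n = 3–4.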

T1 sequence (P14416 whole entry): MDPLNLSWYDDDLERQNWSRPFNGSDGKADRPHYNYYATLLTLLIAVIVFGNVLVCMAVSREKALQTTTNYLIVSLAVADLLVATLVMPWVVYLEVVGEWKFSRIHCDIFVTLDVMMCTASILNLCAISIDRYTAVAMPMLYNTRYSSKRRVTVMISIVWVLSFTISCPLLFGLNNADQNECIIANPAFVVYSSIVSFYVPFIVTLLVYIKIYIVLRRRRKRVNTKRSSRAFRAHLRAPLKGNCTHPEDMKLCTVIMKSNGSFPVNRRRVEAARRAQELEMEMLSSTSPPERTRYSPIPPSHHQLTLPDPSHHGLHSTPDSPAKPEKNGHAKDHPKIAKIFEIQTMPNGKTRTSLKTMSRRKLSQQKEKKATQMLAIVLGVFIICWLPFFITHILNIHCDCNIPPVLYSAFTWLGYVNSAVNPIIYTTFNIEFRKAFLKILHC

Structure (SMILES)	Emax [%]
CCc1cccc(NC(=O)CN2CCN(c3ccccn3)CC2)c1	18.7
Cc1cccc(NC(=O)CN2CCN(c3ccccn3)CC2)c1	23.9

Molecular target: T2, D(3) dopamine receptor (Homo sapiens, UniProt P35462)
Experiment: Agonist activity at human D3 receptor expressed in CHOK1 cells assessed as induction of beta-arrestin recruitment measured after 90 mins by luminescence assay
Assay type: cell-based
Settings: read-out: EC50
Method in brief: (§1)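 PathHunter enzyme-complementation assay in CHO-K1 cells stably expressing human D2R long isoform, D3R or D4R, seeded overnight in Ham's F12/10% FBS. Compounds were diluted in PBS with 0.2 μM sodium metabisulfite and applied at multiple concentrations for 90 min at 37 °C. Detection reagent was added for 45–60 min at room temperature, then luminescence was read. Values are % of maximal dopamine response, from nonlinear regression of triplicate runs, mean ± SEM, n = 3–4.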

T2 sequence (P35462 whole entry): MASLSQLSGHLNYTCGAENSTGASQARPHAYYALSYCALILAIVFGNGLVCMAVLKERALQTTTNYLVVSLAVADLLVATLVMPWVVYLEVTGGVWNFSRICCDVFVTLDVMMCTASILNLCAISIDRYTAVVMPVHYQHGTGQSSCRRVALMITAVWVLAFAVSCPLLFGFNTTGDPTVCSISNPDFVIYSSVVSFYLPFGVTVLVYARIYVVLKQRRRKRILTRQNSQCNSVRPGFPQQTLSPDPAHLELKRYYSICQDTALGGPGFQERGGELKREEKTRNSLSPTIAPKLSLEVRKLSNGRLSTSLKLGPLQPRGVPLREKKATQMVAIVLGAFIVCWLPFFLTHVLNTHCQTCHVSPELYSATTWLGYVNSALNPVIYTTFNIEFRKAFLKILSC

Structure (SMILES)	EC50 [nM]
Cc1cccc(NC(=O)CN2CCN(c3ccccn3)CC2)c1	6350

Molecular target: T3, D(4) dopamine receptor (Homo sapiens, UniProt P21917)
T3 sequence (P21917 whole entry): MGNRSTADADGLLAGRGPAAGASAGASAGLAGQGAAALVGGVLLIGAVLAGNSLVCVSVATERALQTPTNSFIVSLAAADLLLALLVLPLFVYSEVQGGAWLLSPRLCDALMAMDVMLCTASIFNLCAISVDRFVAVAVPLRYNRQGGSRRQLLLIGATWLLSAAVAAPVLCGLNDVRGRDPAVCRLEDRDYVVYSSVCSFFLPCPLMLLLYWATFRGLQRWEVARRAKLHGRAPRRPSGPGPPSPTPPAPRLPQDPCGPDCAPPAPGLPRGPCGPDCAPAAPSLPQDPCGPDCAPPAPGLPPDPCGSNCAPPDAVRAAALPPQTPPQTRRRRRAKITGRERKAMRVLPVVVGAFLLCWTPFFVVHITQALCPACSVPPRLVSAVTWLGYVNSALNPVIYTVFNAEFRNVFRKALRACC
Experiment: Antagonist activity at human D4 receptor expressed in CHOK1 cells assessed as inhibition of dopamine-induced beta-arrestin recruitment measured after 90 mins by luminescence assay
Assay type: cell-based
Settings: read-out: IC50

Structure (SMILES)	IC50 [nM]
CCc1cccc(NC(=O)CN2CCN(c3ccccn3)CC2)c1	370
Cc1cccc(NC(=O)CN2CCN(c3ccccn3)CC2)c1	313

Molecular target: T2, D(3) dopamine receptor
Experiment: Displacement of [3H]N-methylspiperone from human D3 receptor expressed in HEK293 cell membranes measured after 60 mins by scintillation counting method
Settings: not given
Method in brief: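 HEK293 cells stably expressing human D3R; membranes in EBSS buffer pH 7.4, stored at −80 °C. 20 μg protein/well with 0.4 nM [3H]N-methylspiperone (final), half-log dilutions in 30% DMSO, in triplicate. 60 min at room temperature, then GF/B filtration. Nonspecific binding with 10 μM (+)-butaclamol.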

Structure (SMILES)	Ki [nM]
Cc1cccc(NC(=O)CN2CCN(c3ccccn3)CC2)c1	> 10000

Molecular target: T3, D(4) dopamine receptor
Experiment: Displacement of [3H](R)-(+)-7-OH-DPAT from human D4.4 receptor expressed in HEK293 cell membranes measured after 90 mins by scintillation counting method
Settings: not given
Method in brief: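 HEK293 cells stably expressing human D4.4R; membranes used fresh in 50 mM Tris, 10 mM MgCl2, 1 mM EDTA, pH 7.4. 60 μg protein/well with 3 nM [3H]-(R)-(+)-7-OH-DPAT (final), half-log dilutions in 30% DMSO, in triplicate. 90 min at room temperature, then GF/B filtration. Nonspecific binding with 10 μM (+)-butaclamol.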

Structure (SMILES)	Ki [nM]
CCc1cccc(NC(=O)CN2CCN(c3ccccn3)CC2)c1	2.23
Cc1cccc(NC(=O)CN2CCN(c3ccccn3)CC2)c1	1.89

Molecular target: T2, D(3) dopamine receptor
Experiment: Antagonist activity at human D3 receptor expressed in CHOK1 cells assessed as inhibition of dopamine-induced beta-arrestin recruitment measured after 90 mins by luminescence assay relative to control
Assay type: cell-based
Settings: not given
Method in brief: (§2)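 Antagonist-mode PathHunter β-arrestin assay in CHO-K1 cells stably expressing human D2R long isoform or D3R, seeded overnight. Compound dilutions in PBS with 0.2 μM metabisulfite were co-incubated with an EC80 dopamine concentration for 90 min at 37 °C. Detection reagent was added for 45–60 min at room temperature, then luminescence was read. Values are % of dopamine EC80 response, from nonlinear regression of triplicate runs, n = 3–4.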

Structure (SMILES)	inhibition
CCc1cccc(NC(=O)CN2CCN(c3ccccn3)CC2)c1	100%
Cc1cccc(NC(=O)CN2CCN(c3ccccn3)CC2)c1	inactive

Molecular target: T3, D(4) dopamine receptor
Experiment: Antagonist activity at human D4 receptor expressed in CHOK1 cells assessed as suppression of dopamine-induced inhibition of forskolin-stimulated cAMP accumulation measured after 30 mins by Eu-cAMP tracer based TR-FRET assay
Assay type: functional, cell-based
Settings: not given

Structure (SMILES)	IC50 [nM]
CCc1cccc(NC(=O)CN2CCN(c3ccccn3)CC2)c1	1310
Cc1cccc(NC(=O)CN2CCN(c3ccccn3)CC2)c1	82.7

Molecular target: T1, D(2) dopamine receptor
Experiment: Antagonist activity at human D2L receptor expressed in CHOK1 cells assessed as suppression of dopamine-induced inhibition of forskolin-stimulated cAMP accumulation measured after 30 mins by Eu-cAMP tracer based TR-FRET assay relative to dopamine
Assay type: cell-based
Settings: 0.5 h

Structure (SMILES)	inhibition (INH) [%]
CCc1cccc(NC(=O)CN2CCN(c3ccccn3)CC2)c1	88

Molecular target: D(1A) dopamine receptor (Homo sapiens) (UniProt P21728)
Experiment: Antagonist activity at D1 receptor (unknown origin) stably expressed in CHOK1 cells assessed as inhibition of dopamine-induced beta-arrestin recruitment measured after 90 mins by luminescence assay
Assay type: cell-based
Settings: not given

Sequence of D(1A) dopamine receptor (Homo sapiens) (P21728 whole entry): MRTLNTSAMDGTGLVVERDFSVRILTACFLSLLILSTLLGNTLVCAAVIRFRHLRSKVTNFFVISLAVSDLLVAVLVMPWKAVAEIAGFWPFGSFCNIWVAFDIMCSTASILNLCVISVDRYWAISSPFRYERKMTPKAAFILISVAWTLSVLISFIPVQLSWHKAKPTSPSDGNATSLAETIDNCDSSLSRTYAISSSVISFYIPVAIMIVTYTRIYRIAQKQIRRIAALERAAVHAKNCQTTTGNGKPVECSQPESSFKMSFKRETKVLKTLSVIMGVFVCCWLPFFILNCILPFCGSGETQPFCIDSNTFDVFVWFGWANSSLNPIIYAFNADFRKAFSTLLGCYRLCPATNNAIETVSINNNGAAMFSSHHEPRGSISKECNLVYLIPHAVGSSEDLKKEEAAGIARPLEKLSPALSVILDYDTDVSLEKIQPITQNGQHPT

Structure (SMILES)	inhibition
Cc1cccc(NC(=O)CN2CCN(c3ccccn3)CC2)c1	inactive

Molecular target: T1, D(2) dopamine receptor
Experiment: Agonist activity at human D2L receptor expressed in CHOK1 cells assessed as inhibition of forskolin-induced cAMP accumulation measured after 30 mins by Eu-cAMP tracer based TR-FRET assay relative to dopamine
Assay type: cell-based
Settings: 0.5 h

Structure (SMILES)	Emax [%]
CCc1cccc(NC(=O)CN2CCN(c3ccccn3)CC2)c1	18.8
Cc1cccc(NC(=O)CN2CCN(c3ccccn3)CC2)c1	19

Molecular target: T3, D(4) dopamine receptor
Experiment: Agonist activity at human D4 receptor expressed in CHOK1 cells assessed as inhibition of forskolin-induced cAMP accumulation measured after 30 mins by Eu-cAMP tracer based TR-FRET assay
Assay type: functional, cell-based
Settings: read-out: EC50
Method in brief: (§3)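 LANCE Ultra TR-FRET cAMP assay in CHO-K1 cells stably expressing human D2R long isoform or D4R. Cells were plated in HBSS/5 mM HEPES/0.2 μM metabisulfite, then immediately given compound plus forskolin (10 μM final) for 30 min at room temperature. Eu-cAMP tracer and ULight-anti-cAMP were added for 2 h in the dark. Values are % of maximal dopamine signal, nonlinear regression of triplicate runs, n = 3–4.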

Structure (SMILES)	EC50 [nM]
CCc1cccc(NC(=O)CN2CCN(c3ccccn3)CC2)c1	28.7
Cc1cccc(NC(=O)CN2CCN(c3ccccn3)CC2)c1	3.6

Molecular target: T2, D(3) dopamine receptor
Experiment: Displacement of [3H](R)-(+)-7-OH-DPAT from human D3 receptor expressed in HEK293 cell membranes measured after 90 mins by scintillation counting method
Settings: not given
Method in brief: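 Fresh HEK293 hD3R membranes (40 μg/well) in 50 mM Tris, 10 mM MgCl2, 1 mM EDTA, pH 7.4 were incubated with 0.5 nM [3H]-(R)-(+)-7-OH-DPAT and half-log compound dilutions in 30% DMSO for 90 min at room temperature. Nonspecific binding was defined with 10 μM (+)-butaclamol. Samples were filtered on PEI-soaked GF/B filters and counted by scintillation.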

Structure (SMILES)	Ki [nM]
Cc1cccc(NC(=O)CN2CCN(c3ccccn3)CC2)c1	6480

Molecular target: T3, D(4) dopamine receptor
Experiment: Displacement of [3H]N-methylspiperone from human D4.4 receptor expressed in HEK293 cell membranes measured after 60 mins by scintillation counting method
Settings: not given
Method in brief: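 Frozen HEK293 membranes stably expressing human D4.4R (30 μg/well) in EBSS-bicarbonate buffer, pH 7.4, were incubated with 0.4 nM [3H]N-methylspiperone and half-log compound dilutions (30% DMSO vehicle) for 60 min at room temperature. Nonspecific binding was defined by 10 μM (+)-butaclamol. Samples were filtered on GF/B filters and counted by scintillation.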

Structure (SMILES)	Ki [nM]
CCc1cccc(NC(=O)CN2CCN(c3ccccn3)CC2)c1	67.9
Cc1cccc(NC(=O)CN2CCN(c3ccccn3)CC2)c1	212

Molecular target: D(1B) dopamine receptor (Homo sapiens) (UniProt P21918)
Experiment: Antagonist activity at D5 receptor (unknown origin) stably expressed in CHOK1 cells assessed as inhibition of dopamine-induced beta-arrestin recruitment measured after 90 mins by luminescence assay
Assay type: cell-based
Settings: not given

Sequence of D(1B) dopamine receptor (Homo sapiens) (P21918 whole entry): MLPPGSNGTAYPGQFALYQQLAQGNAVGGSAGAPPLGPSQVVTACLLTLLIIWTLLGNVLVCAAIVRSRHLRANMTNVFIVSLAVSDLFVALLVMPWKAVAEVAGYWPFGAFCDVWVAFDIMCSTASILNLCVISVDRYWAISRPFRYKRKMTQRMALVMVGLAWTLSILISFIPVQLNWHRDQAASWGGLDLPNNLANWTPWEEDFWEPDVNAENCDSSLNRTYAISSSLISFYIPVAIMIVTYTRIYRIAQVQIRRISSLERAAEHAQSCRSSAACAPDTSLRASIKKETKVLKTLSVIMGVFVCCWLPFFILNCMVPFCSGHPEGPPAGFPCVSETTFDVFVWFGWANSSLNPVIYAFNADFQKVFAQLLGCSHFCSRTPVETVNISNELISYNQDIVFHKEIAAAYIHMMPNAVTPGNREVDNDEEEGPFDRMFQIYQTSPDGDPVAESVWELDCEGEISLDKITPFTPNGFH

Structure (SMILES)	inhibition
Cc1cccc(NC(=O)CN2CCN(c3ccccn3)CC2)c1	inactive

Molecular target: T4, D(4) dopamine receptor (Homo sapiens) (UniProt P21917)
T4 sequence (whole entry): T3 sequence (P21917 whole entry)
Experiment: Agonist activity at human D4 receptor expressed in CHOK1 cells assessed as inhibition of forskolin-induced cAMP accumulation measured after 30 mins by Eu-cAMP tracer based TR-FRET assay relative to dopamine
Assay type: functional, cell-based
Settings: not given
Method in brief: as §3

Structure (SMILES)	Emax [%]
CCc1cccc(NC(=O)CN2CCN(c3ccccn3)CC2)c1	58
Cc1cccc(NC(=O)CN2CCN(c3ccccn3)CC2)c1	64.2

Molecular target: T4, D(4) dopamine receptor (Homo sapiens)
Experiment: Antagonist activity at human D4 receptor expressed in CHOK1 cells assessed as suppression of dopamine-induced inhibition of forskolin-stimulated cAMP accumulation measured after 30 mins by Eu-cAMP tracer based TR-FRET assay relative to dopamine
Assay type: functional, cell-based
Parameters: concentration or dose not given beside the values
Settings: not given

Structure (SMILES)	inhibition [%]
CCc1cccc(NC(=O)CN2CCN(c3ccccn3)CC2)c1	58.4
Cc1cccc(NC(=O)CN2CCN(c3ccccn3)CC2)c1	43.2

Molecular target: T4, D(4) dopamine receptor (Homo sapiens)
Experiment: Antagonist activity at human D4 receptor expressed in CHOK1 cells assessed as inhibition of dopamine-induced beta-arrestin recruitment measured after 90 mins by luminescence assay relative to control
Assay type: cell-based
Parameters: concentration or dose not given beside the values
Settings: not given

Structure (SMILES)	inhibition [%]
CCc1cccc(NC(=O)CN2CCN(c3ccccn3)CC2)c1	59.7
Cc1cccc(NC(=O)CN2CCN(c3ccccn3)CC2)c1	78.9

Molecular target: T4, D(4) dopamine receptor (Homo sapiens)
Experiment: Agonist activity at human D4 receptor expressed in CHOK1 cells assessed as induction of beta-arrestin recruitment measured after 90 mins by luminescence assay relative to control
Assay type: cell-based
Settings: not given
Method in brief: as §1

Structure (SMILES)	Emax [%]
CCc1cccc(NC(=O)CN2CCN(c3ccccn3)CC2)c1	26.2
Cc1cccc(NC(=O)CN2CCN(c3ccccn3)CC2)c1	30.7

Molecular target: D(1A) dopamine receptor (Homo sapiens) (UniProt P21728)
Experiment: Agonist activity at D1 receptor (unknown origin) stably expressed in CHOK1 cells assessed as induction of beta-arrestin recruitment measured after 90 mins by luminescence assay
Assay type: cell-based
Settings: not given

Structure (SMILES)	Activity
Cc1cccc(NC(=O)CN2CCN(c3ccccn3)CC2)c1	inactive

Molecular target: T3, D(4) dopamine receptor
Experiment: Agonist activity at human D4 receptor expressed in CHOK1 cells assessed as induction of beta-arrestin recruitment measured after 90 mins by luminescence assay
Assay type: cell-based
Settings: read-out: EC50
Method in brief: as §1

Structure (SMILES)	EC50 [nM]
CCc1cccc(NC(=O)CN2CCN(c3ccccn3)CC2)c1	133
Cc1cccc(NC(=O)CN2CCN(c3ccccn3)CC2)c1	394

Molecular target: T2, D(3) dopamine receptor
Experiment: Agonist activity at human D3 receptor expressed in CHOK1 cells assessed as induction of beta-arrestin recruitment measured after 90 mins by luminescence assay relative to control
Assay type: cell-based
Settings: not given
Method in brief: as §1

Structure (SMILES)	Emax [%]
CCc1cccc(NC(=O)CN2CCN(c3ccccn3)CC2)c1	44.7
Cc1cccc(NC(=O)CN2CCN(c3ccccn3)CC2)c1	49.4

Molecular target: T2, D(3) dopamine receptor
Experiment: Antagonist activity at human D3 receptor expressed in CHOK1 cells assessed as inhibition of dopamine-induced beta-arrestin recruitment measured after 90 mins by luminescence assay
Assay type: cell-based
Settings: read-out: IC50
Method in brief: as §2

Structure (SMILES)	IC50 [nM]
Cc1cccc(NC(=O)CN2CCN(c3ccccn3)CC2)c1	> 100000

Molecular target: D(1B) dopamine receptor (Homo sapiens) (UniProt P21918)
Experiment: Agonist activity at D5 receptor (unknown origin) stably expressed in CHOK1 cells assessed as induction of beta-arrestin recruitment measured after 90 mins by luminescence assay
Assay type: cell-based
Settings: not given

Structure (SMILES)	Activity
Cc1cccc(NC(=O)CN2CCN(c3ccccn3)CC2)c1	inactive
